Compounds with a hit are over-represented: about 1.8% of the library has one in this group of screens.
FXIIa inh: factor XIIa (human) inhibition; P00748; purified FXIIa, Boc-QGR-AMC fluorogenic substrate, 2 h; inhibition, % at 5 µM; 220,000 compounds, 0.3% hits; in the data active = inhibition above about 40%;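 also: 0% = enzyme with no compound and 100% = blank without enzyme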
Wee1 stabilizer: inhibitors of human Wee1 degradation; 220,000 compounds, 1.2% hits; reporter increase, % at 5 µM; P30291; AID 1321; HeLa Luc-Wee1K328M stability, luciferase luminescence; 100% = proteasome inhibitor MG132 effect;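 active = activation above the mean of all tested compounds plus 3 SD, set per screening run, cut at about 8.8% in these data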;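 also: cells exposed to compound for 20 h before luminescence read; 0% = DMSO alone and 100% = MG132 at 30 µM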
KLK5 inh: kallikrein 5 (human) inhibition; recombinant hK5, fluorogenic AMC substrate cleavage; inhibition, % at 5 µM; 210,000 compounds, 0.59% hits; AID 873;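 active = inhibition of 40% or more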;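 also: 0% = enzyme controls without compound and 100% = no-enzyme blanks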
Target sequence (Q9Y337 67-293 limits assumed): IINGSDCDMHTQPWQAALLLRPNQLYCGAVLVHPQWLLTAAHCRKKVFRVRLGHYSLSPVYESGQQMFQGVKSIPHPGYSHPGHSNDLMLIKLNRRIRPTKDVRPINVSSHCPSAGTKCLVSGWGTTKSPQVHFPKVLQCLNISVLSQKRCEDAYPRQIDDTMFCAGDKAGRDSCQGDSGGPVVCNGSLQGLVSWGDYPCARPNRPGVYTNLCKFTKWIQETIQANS
FXIa inh 1536: factor XIa (human) inhibition | P03951 | purified FXIa, Boc-Glu-Ala-Arg-AMC fluorogenic substrate | inhibition, % at 5 µM | 220,000 compounds, 0.14% hits;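 active = inhibition of at least 40%; inactive = inhibition below 40%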;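 also: fluorescence of freed AMC excited at 355 nm; 0% = enzyme without compound and 100% = no enzyme blank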
Thrombin inh: thrombin (human) inhibition; P00734; alpha-thrombin, Boc-VPR-AMC fluorogenic substrate cleavage; inhibition, % at 5 µM; 220,000 compounds, 0.26% hits;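 active = inhibition at or above 40%; inactive = inhibition below 40%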;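 also: 0% = enzyme with no compound and 100% = wells without enzyme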
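signal = AMC fluorescence, 355/460 nm | material = human alpha-thrombin enzyme | control set = enzyme without compound as high, wells lacking enzyme as low | times = reaction at room temperature | read-out basis = percent inhibition scaled between no-compound controls and no-enzyme blanks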
Platelet DG rel: platelet dense granule release activity. inhibition, %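 (compounds screened at 7.5 µM in platelet-rich plasma)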. human platelet-rich plasma, SFLLRN dense granule ATP release, luminescence. 300,000 compounds, 0.22% hits;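 active = mean replicate score, as percent of positive control, at or above 50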
Numbers without * were called inactive; x = no result given.

SMILES	FXIIa inh	Wee1 stabilizer	KLK5 inh	FXIa inh 1536	Thrombin inh	Platelet DG rel
O=C1CC(SCc2nc3ccccc3[nH]2)C(=O)N1c1ccc(F)cc1 (stereo not drawn)	6	0	54*	-11	25	14
O=[N+]([O-])c1cccc(C=Nc2cc3c(cc2Br)OCCO3)c1	-6	-4	51*	8	12	x
COc1ccc([N+](=O)[O-])cc1NC(=O)CC1SC(=Nc2cccc(C)c2C)N(/N=C/c2cccc(OC)c2OC)C1=O (stereo not drawn)	22	-2	-3	102*	21	9
CC(C)(C)c1ccc(NC(=O)COC(=O)CCN2C(=O)c3cccc([N+](=O)[O-])c3C2=O)cc1	4	17*	-6	-5	-5	3
O=C(CNC(=O)c1cccs1)NCC(=O)OCc1c(F)cccc1Cl	-6	9.0*	-27	-8	-1	-2
CCN1CCN(c2oc(COc3ccc(Cl)cc3)nc2C#N)CC1	17	9.1*	10	10	16	-1
Cc1ccc(S(=O)(=O)n2ccc(-c3ccc(OCc4c(F)cccc4Cl)cc3)n2)cc1	0	8.8*	6	-11	-5	0
Cc1ccc(C(=O)Nc2nnc(COc3ccccc3)s2)cc1	4	4	-2	-5	-7	0
COc1ccc(CN2CC(=O)N(c3cc(Cl)ccc3OC)C2=S)cc1OC	x	x	x	x	x	-1
Cc1cccc(NC(=O)CC2SC(=O)N(c3ccccc3)C2=O)c1 (stereo not drawn)	7	2	7	-3	1	67*
O=C1c2ccccc2C(=O)N1CCc1nc2ccccc2c(=O)n1Cc1ccco1	29	-2	57*	2	11	-1
COc1ccnc(Oc2ccc(F)cc2)c1C(=O)N/C=N/OCc1ccccc1	9	2	3	1	-8	-4
COC(=O)CNC(=O)C12CC3CC(C1)CC(c1ccc(C)cc1)(C3)C2	x	0	-4	1	-8	-11
CCN(CCn1cccn1)Cc1cn[nH]c1-c1cccc2ccccc12	9	5	3	2	-1	59*
Cc1ccc(Nc2nc(N)nc(CN3CCc4ccccc4C3)n2)cc1	12	2	-3	1	7	-3
CCn1c(SCC(=O)NCc2ccccc2)nnc1C(CO)NC(=O)c1ccccc1 (stereo not drawn)	x	x	x	x	x	4
COc1ccc2nc(SCC(=O)c3ccco3)[nH]c2c1	2	9.1*	7	-10	1	2
COc1cc(/C=N/Nc2nncn2/N=C/c2ccc(O)c(OC)c2)ccc1O	5	-2	-1	-2	-11	56*
O=C(Nc1ccccc1)N1CCOCC1	9	-3	-2	1	2	0
O=C(CS(=O)CC(=O)N(CC(=O)NC1CCCC1)c1ccccc1F)Nc1ccc(F)cc1 (stereo not drawn)	x	x	x	x	x	-4
Cc1cccc(C(=O)Nc2sc(C)c(-c3ccccc3)c2C#N)c1	6	6	56*	10	53*	-2
COc1cccc2c1OCC(C(=O)Nc1nccs1)=C2	x	x	x	x	x	8
CC(=O)Nc1ccc(NC(=O)c2c(C)c(-c3ccccc3)nc3ccccc23)cc1	x	x	x	x	x	5
Cc1nnc2c(-c3ccccc3)nc3ccccc3n12	13	2	-11	3	45*	-40
CC1C/C(=C/c2ccccn2)C(=O)/C(=C/c2ccccn2)C1 (stereo not drawn)	7	9.9*	-4	0	13	-8
SMILES	FXIIa inh	Wee1 stabilizer	KLK5 inh	FXIa inh 1536	Thrombin inh	Platelet DG rel
CCOC(=O)c1c(NCC(C)C)c2ccccc2[nH]c1=O	2	2	-19	0	3	2
CCn1ncc(C2=NOC(C(=O)Nc3c(C)n(C)n(-c4ccccc4)c3=O)C2)c1C (stereo not drawn)	6	0	60*	5	39	22
Cc1cc(C)n2nc(S(=O)(=O)N(C)c3ccccc3)nc2n1	31	0	55*	18	23	0
COc1cccc(/C=N/Nc2ccc(C(=O)O)cc2)c1O	11	-4	x	1	0	95*
CCOc1cc(/C=N/NC(=O)C(=O)N/N=C/c2ccc(O)c(OCC)c2)ccc1O	x	x	x	x	x	2
CCCC(C)C(=O)Nc1ccc(F)c(Cl)c1 (stereo not drawn)	38	0	19	27	62*	12
Cc1ccc(C(C)C)c(OCC(=O)N2CCOCC2)c1	0	9.2*	6	-2	-8	5
S=C1Nc2ccccc2Sc2ccc(Cl)cc21	5	-4	67*	12	31	8
Cc1ccc(NC(=O)CSc2ncc(-c3ccccc3)n2C(=O)c2ccccc2)cc1	16	2	19	-9	13	1
CNC(=O)Nc1ccc(S(N)(=O)=O)cc1	6	5	1	-4	-3	-9
N#Cc1cnn(Cc2ccc(Cl)cc2)c1N	58*	-2	9	36	0	-1
CN1CCN(CC(O)COc2ccc(Cl)cc2)CC1 (stereo not drawn)	-21	-1	-2	-8	-14	0
C=CCc1cccc2cc(C(=O)NCCOC)c(=O)oc12	9	-2	0	-1	0	-14
O=C1N/C(=C\c2ccc(O)cc2)C(=O)c2ccccc21	-7	0	3	-2	-2	80*
Cc1ccc(C2CCN(C(=S)Nc3cccc(C)c3)C2)cc1 (stereo not drawn)	8	-1	x	0	-1	-1
Nc1ccnn1Cc1cccs1	43*	6	79*	8	22	-10
CCc1ccc(NC(=O)c2ccc3ncsc3c2)cc1	19	6	40*	-1	2	0
Cc1ccc(N(C(=O)c2csnn2)C(C(=O)NC2CCCCC2)c2cccnc2)cc1 (stereo not drawn)	x	x	x	x	x	-15
COc1ccc(NC(=O)c2csc(C)c2)cc1OC	x	x	x	x	x	-5
O=Cc1c(OCc2ccccc2)ccc2ccccc12	7	11*	-3	-3	4	0
CCOC(=O)C1CCN(c2ncnc3cc(OC)c(OC)cc23)CC1	13	-2	3	2	-3	58*
CCOc1cc(NC(=S)NCCCN2CCOCC2)c(OCC)cc1NC(=O)c1ccc(C)cc1	52*	1	41*	27	14	1
COc1cccc(OCc2cc(/C=N/Nc3ccc(C(=O)O)cc3)ccc2OC)c1	7	-4	3	0	-5	65*
O=C(Nc1nc2ccccc2[nH]1)c1ccc(F)cc1	12	-3	-9	-2	1	10
O=C(CN1CCCCCCC1)N/N=C/c1ccc(F)cc1F	12	9.6*	-17	6	0	1
Cc1ccc(OCc2cc(C(=O)N3CCN(CC(=O)NC(C)C)CC3)no2)cn1	x	x	x	x	x	-8
Cc1ccc(C(=O)Nc2cc3[nH]c(=O)oc3cc2C)cc1	x	x	x	x	x	4
C=C(C)C(=O)Nc1cccc(C2=NOC3(C2)C[C@H](C(N)=O)N(C(=O)CC)C3)c1 (stereo partly drawn)	55*	x	28	36	17	6
Cc1ccc(S(=O)(=O)NNC(=O)c2ccc(O)cc2)cc1	10	4	53*	3	29	-10
